# Measurements published in BindingDB's records for doi:10.1016/j.bmc.2019.03.030 (Northwestern University, 2019).
# pKi: −log10 of the molar value.
# Target: Sigma non-opioid intracellular receptor 1 (Homo sapiens, UniProt Q99720)
# Assay: Displacement of [3H]-(+)-pentazocine from sigma1 receptor (unknown origin) expressed in HEK293 cell membranes after 120 mins by microbeta scintillation counting method
# Method in brief: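 Radioligand binding run by an external screening program; sigma-1 tracer [3H]-pentazocine, sigma-2 tracer [3H]-DTG. Each compound first tested at a single 10 μM concentration. Those giving >50% inhibition were then titrated over a dose range to derive pKi.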
# Sequence of Sigma non-opioid intracellular receptor 1 (Q99720 whole entry): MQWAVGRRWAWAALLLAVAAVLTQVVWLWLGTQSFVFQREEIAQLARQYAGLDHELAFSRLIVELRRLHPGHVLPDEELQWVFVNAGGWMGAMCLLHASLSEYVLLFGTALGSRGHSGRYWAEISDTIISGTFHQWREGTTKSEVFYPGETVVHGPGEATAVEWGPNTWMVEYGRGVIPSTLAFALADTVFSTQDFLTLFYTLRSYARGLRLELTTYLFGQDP
compound,measurement,value
O=C(c1c2c(nn1-c1ccc(F)cc1)CCC(NCc1ccc(F)cc1)C2)N1CCCCC1 (stereo unspecified),pKi,7.80
